pIC50: −log10 of the molar value. Values after ≈ are worked out from the molar mass of the structure shown.
Experiments:
[1] = system: Liver microsome; test: Retention time of the compound in human liver microsomes at 20 uM by LC/UV chromatogram analysis; format: ADME
[2] = system: Liver microsome; test: Retention time of the compound in rat liver microsomes at 20 uM by LC/UV chromatogram analysis; format: ADME
[3] = biological target: T1, P2X purinoceptor 7 (Homo sapiens, UniProt Q99572); test: Antagonist activity at human P2X7R expressed in BzATP-stimulated human 1321N1 cells incubated for 20 mins followed by BzATP stimulation measured every 1 sec for 60 secs followed by 3 sec intervals for 4 mins by FLIPR Ca2+ assay in presence of ionomycin; format: cell-based
T1 sequence (Q99572 whole entry): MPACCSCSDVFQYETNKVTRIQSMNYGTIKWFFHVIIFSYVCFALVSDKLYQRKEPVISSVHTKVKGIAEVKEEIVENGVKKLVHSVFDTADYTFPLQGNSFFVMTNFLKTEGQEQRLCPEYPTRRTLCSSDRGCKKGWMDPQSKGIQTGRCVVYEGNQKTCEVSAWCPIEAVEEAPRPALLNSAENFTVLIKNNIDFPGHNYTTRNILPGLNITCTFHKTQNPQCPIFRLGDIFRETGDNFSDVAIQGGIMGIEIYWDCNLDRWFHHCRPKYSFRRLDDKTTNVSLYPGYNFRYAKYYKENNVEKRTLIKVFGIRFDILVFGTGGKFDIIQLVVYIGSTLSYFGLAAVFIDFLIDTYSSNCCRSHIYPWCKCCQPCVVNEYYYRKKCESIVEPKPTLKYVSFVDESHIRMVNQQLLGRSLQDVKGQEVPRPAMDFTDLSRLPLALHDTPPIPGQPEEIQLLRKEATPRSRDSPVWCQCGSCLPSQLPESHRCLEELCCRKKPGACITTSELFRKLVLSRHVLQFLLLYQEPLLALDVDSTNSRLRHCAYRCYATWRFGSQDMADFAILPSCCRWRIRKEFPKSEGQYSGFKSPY
Method in brief: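 1321N1 cells stably expressing human P2X7R, stimulated with BzATP; calcium flux read on FLIPR. IC50 is the mean of n ≥ 2 runs, each including a positive control.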

[4] = biological target: T1, P2X purinoceptor 7; test: Antagonist activity at P2X7R in human whole blood assessed as inhibition of LPS-induced IL-1beta production incubated for 30 mins followed by ATP addition for 30 mins by ELISA assay; format: tissue-based
[5] = system: Salmonella typhimurium; test: Genotoxicity in Salmonella typhimurium by Ames test; format: toxicity, organism-based; settings: salmonella enterica subsp. enterica serovar typhimurium
[6] = Oral bioavailability in rat at 2 mg/kg administered as single dose; format: ADME, organism-based; settings: in vivo
Method in brief: (§1)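 Rats given a single dose, iv 0.5 mg/kg or po 2 mg/kg, with n ≥ 2 per time point. Bioavailability is derived from the po and iv exposures. Vdss is reported in L/kg.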

[7] = Solubility of compound by lyophilization solubility assay; format: physicochemical
[8] = biological target: Cytochrome P450 3A4 (Homo sapiens, UniProt P08684); test: Inhibition of human CYP3A4 by fluorescence assay; format: ADME
Sequence of Cytochrome P450 3A4 (P08684 whole entry): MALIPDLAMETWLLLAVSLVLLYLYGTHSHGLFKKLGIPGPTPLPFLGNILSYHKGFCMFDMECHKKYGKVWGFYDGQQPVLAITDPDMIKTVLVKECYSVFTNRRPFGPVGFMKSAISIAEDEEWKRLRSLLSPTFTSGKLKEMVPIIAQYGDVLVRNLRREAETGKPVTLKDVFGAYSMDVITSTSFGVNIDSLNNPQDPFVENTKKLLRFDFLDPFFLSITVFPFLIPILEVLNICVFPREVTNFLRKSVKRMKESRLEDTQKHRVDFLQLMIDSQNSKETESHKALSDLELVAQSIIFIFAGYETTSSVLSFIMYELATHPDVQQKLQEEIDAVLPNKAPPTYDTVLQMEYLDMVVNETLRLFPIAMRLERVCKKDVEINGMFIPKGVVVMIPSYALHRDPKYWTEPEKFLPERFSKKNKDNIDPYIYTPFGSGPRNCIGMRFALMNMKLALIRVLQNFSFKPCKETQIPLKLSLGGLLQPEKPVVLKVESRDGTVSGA
Method in brief: (§2)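 IC50 values for CYP3A4, CYP2D6 and CYP2C9 from a fluorescence-based inhibition assay; average of n ≥ 2.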

[9] = biological target: Cytochrome P450 2C9 (Homo sapiens, UniProt P11712); test: Inhibition of human CYP2C9 by fluorescence assay; format: ADME; method in brief: as §2
Sequence of Cytochrome P450 2C9 (P11712 whole entry): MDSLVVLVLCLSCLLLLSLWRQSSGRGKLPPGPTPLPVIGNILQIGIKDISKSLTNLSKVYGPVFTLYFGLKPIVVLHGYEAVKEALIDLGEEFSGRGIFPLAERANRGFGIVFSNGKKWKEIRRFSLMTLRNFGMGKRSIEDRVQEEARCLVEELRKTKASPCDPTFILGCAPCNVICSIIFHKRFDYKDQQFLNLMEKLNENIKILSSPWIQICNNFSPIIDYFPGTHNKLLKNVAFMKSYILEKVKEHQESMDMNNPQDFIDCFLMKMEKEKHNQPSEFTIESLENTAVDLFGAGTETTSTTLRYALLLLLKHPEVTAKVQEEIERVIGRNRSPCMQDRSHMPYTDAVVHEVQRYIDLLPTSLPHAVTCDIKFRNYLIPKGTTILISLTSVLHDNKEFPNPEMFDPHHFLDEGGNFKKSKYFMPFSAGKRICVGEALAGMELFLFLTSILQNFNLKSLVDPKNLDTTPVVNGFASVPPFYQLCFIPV

[10] = system: Rattus norvegicus; test: Dose normalized AUC in rat at 2 mg/kg, po administered as single dose; format: ADME, organism-based; settings: in vivo
Method in brief: (§3)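 Single-dose rat PK: iv at 0.5 mg/kg and po at 2 mg/kg. n ≥ 2 animals per time point. Oral AUC normalized to dose; clearance, Vdss and half-life taken from the iv arm.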

[11] = Half life in rat at 0.5 mg/kg, iv administered as single dose; format: ADME, organism-based; settings: in vivo; method in brief: as §3
[12] = Clearance in rat at 0.5 mg/kg, iv administered as single dose; format: ADME, organism-based; settings: in vivo; method in brief: as §3
[13] = system: Liver microsome; test: Drug metabolism in rat liver microsomes assessed as GSH adduct UV peak area at 20 uM preincubated for 5 mins followed by NADPH addition measured after 60 mins by LC/MS/MS analysis relative to total area of GSH adduct, other metabolites, parent compound; format: ADME; settings: 1 h
[14] = system: Liver microsome; test: Drug metabolism in human liver microsomes assessed as GSH adduct UV peak area at 20 uM preincubated for 5 mins followed by NADPH addition measured after 60 mins by LC/MS/MS analysis relative to total area of GSH adduct, other metabolites, parent compound; format: ADME; settings: 1 h
[15] = biological target: Cytochrome P450 2D6 (Homo sapiens, UniProt P10635); test: Inhibition of human CYP2D6 by fluorescence assay; format: ADME; method in brief: as §2
Sequence of Cytochrome P450 2D6 (P10635 whole entry): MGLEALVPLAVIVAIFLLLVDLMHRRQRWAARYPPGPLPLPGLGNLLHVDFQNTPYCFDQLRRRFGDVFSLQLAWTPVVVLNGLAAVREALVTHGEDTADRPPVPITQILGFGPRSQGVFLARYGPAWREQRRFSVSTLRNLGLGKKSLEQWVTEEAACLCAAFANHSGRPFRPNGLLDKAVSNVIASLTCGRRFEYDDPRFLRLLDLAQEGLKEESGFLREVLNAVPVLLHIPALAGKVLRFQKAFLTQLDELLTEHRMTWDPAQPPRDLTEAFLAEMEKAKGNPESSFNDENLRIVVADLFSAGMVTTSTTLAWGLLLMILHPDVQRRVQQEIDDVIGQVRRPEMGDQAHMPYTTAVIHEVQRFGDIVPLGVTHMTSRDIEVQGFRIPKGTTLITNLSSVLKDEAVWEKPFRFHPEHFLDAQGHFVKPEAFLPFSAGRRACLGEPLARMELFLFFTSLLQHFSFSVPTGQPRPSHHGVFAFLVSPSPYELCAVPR

[16] = Volume of distribution at steady state in rat at 2 mg/kg, po and 0.5 mg/kg, iv administered as single dose; format: ADME, organism-based; settings: in vivo, read-out: Vdss; method in brief: as §1
[17] = Intrinsic clearance in human liver microsomes assessed per mg of protein at 1 uM after 1 hr by LC/MS/MS analysis; format: ADME; settings: read-out: CLH
[18] = Intrinsic clearance in rat liver microsomes assessed per mg of protein at 1 uM after 1 hr by LC/MS/MS analysis; format: ADME; settings: read-out: CLH
[19] = system: Liver microsome; test: Metabolic stability in rat liver microsomes assessed as GSH adduct formation at 20 uM preincubated for 5 mins followed by NADPH addition measured after 60 mins by LC/MS/MS analysis; format: ADME; settings: 1 h
Method in brief: (§4)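 Liver microsomes (human or rat) incubated with compound and glutathione. The GSH adduct is quantified by UV chromatography as % relative peak area versus the summed areas of GSH adduct, other metabolites and parent compound.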

[20] = system: Liver microsome; test: Metabolic stability in human liver microsomes assessed as GSH adduct formation at 20 uM preincubated for 5 mins followed by NADPH addition measured after 60 mins by LC/MS/MS analysis; format: ADME; settings: 1 h; method in brief: as §4
[21] = Drug level in solid phase treated with (4S)-N-[4-Chloro-5-(2-hydroxyethoxy)-2-methyl-phenyl]-4-(4-fluorophenyl)-2-oxo-3,4-dihydro-1H-pyridine-5-carboxamide after 1 month; format: physicochemical; settings: 730.5 h
[22] = Drug degradation in human plasma at 10 uM after 4 hrs by LC/MS/MS analysis; format: ADME, cell-free; settings: read-out: Drug degradation

COc1cc(NC(=O)N2C=CC(=O)C[C@H]2c2ccc(F)cc2)c(Br)c(SC[C@H](NC(=O)CC[C@H](N)C(=O)O)C(=O)NCC(=O)O)c1O
Retention_time [1]: 10.74 min | Retention_time [2]: 10.74 min

COc1cc(C)c(C)c(NC(=O)C2=CNC(=O)C[C@H]2c2ccc(F)cc2)c1
pIC50 [3]: 8.05

COc1cc(Br)c(NC(=O)N2C=CC(=O)C[C@H]2c2ccc(F)cc2)cc1OC
pIC50 [3]: 8.05 | Retention_time [1]: 16.58 min | Retention_time [2]: 16.58 min

Cc1ccc(-c2ccnn(CCO)c2=O)cc1NC(=O)C1=CN(C)C(=O)C[C@H]1c1ccc(F)cc1
pIC50 [4]: 7.77 | Activity [5]: Non-toxic

COc1cc(NC(=O)N2C=CC(=O)C[C@H]2c2ccc(F)cc2)c(Br)cc1F
pIC50 [3]: 7.49

COC[C@H](O)Cn1c(=O)cnn(-c2ccc(C)c(NC(=O)C3=CN(C)C(=O)C[C@H]3c3ccc(F)cc3)c2)c1=O
pIC50 [3]: 7.52 | bioavailability [6]: 20% | solubility [7]: 1020 µg/mL (≈ 1910 µM) | pIC50 [8]: < 4.30 | pIC50 [9]: < 4.30 | AUC [10]: 279 ng·h/mL | half-life [11]: 4 h | clearance [12]: 23 mL/min/kg | Stability [13]: Stable | Stability [14]: Stable | pIC50 [15]: < 4.30 | pIC50 [4]: 7.77 | Activity [5]: Non-toxic | Vd [16]: 1.2 L/kg

COc1cc(Br)c(NC(=O)C2=CNC(=O)C[C@H]2c2cccc(F)c2)cc1OC
pIC50 [3]: 8.05 | pIC50 [4]: 6.97

Cc1ccc(-c2ccn[nH]c2=O)cc1NC(=O)C1=CN(C)C(=O)C[C@H]1c1ccc(F)cc1
pIC50 [4]: 7.70 | Activity [5]: Toxic

COc1cc(C)c(NC(=O)N2C=CC(=O)C[C@H]2c2ccc(F)cc2)cc1OC
pIC50 [3]: 7.92 | microsomal CLint at 1 µM [17]: 8.2 µL/min/mg | microsomal CLint at 1 µM [18]: 25 µL/min/mg

Cc1ccc(-n2ccccc2=O)cc1NC(=O)C1=CN(C)C(=O)N[C@H]1c1ccc(F)cc1
pIC50 [3]: 7.66 | pIC50 [4]: 7.68 | Activity [5]: Non-toxic

O=C1C=CN(C(=O)Nc2ccc3ncccc3c2Br)[C@H](c2ccc(F)cc2)C1
Stability [19]: Stable | Stability [20]: Stable

Cc1cc(Cl)c(OCCO)cc1N
Drug metabolism [21]: metabolite_detected | Activity [5]: Toxic

COc1cc(Br)c(NC(=O)N2C=CC(=O)CC2c2ccccc2)cc1OC (racemic)
pIC50 [3]: 7.41 | microsomal CLint at 1 µM [17]: 22 µL/min/mg | microsomal CLint at 1 µM [18]: 78 µL/min/mg

COc1cc(I)c(CC(=O)N2C=CC(=O)C[C@@H]2c2ccccc2)cc1OC
pIC50 [3]: 5.42

Cc1ccc(-c2ccnn(C)c2=O)cc1NC(=O)C1=CN(C)C(=O)C[C@H]1c1ccc(F)cc1
pIC50 [4]: 8.22 | Activity [5]: Toxic

Cc1cc(F)c(-c2ccnn(C)c2=O)cc1NC(=O)C1=CN(C)C(=O)C[C@H]1c1ccc(F)cc1
pIC50 [3]: 8.10 | bioavailability [6]: 64% | solubility [7]: 322 µg/mL (≈ 693 µM) | pIC50 [8]: < 4.49 | pIC50 [9]: < 4.49 | AUC [10]: 1121 ng·h/mL | half-life [11]: 1 h | clearance [12]: 17 mL/min/kg | Stability [14]: Stable | pIC50 [15]: < 4.49 | pIC50 [4]: 7.89 | Activity [5]: Non-toxic | Vd [16]: 1 L/kg

COc1cc(I)c(CC(=O)N2C=CC(=O)C[C@H]2c2ccccc2)cc1OC
pIC50 [3]: 7.42

Cc1cc(Cl)c(OCCO)cc1NC(=O)N1C=CC(=O)C[C@H]1c1ccc(F)cc1
pIC50 [3]: 8.05 | metabolised at 4 h, 10 µM [22]: 50%

O=C1C=CN(C(=O)Nc2cc(OCCO)c(Cl)cc2Br)[C@H](c2ccc(F)cc2)C1
pIC50 [3]: 7.40

COc1cc(NC(=O)N2C=CC(=O)C[C@@H]2c2ccccc2)c(Br)cc1Cl
pIC50 [3]: < 5.00

Cc1ccc(-n2ncccc2=O)cc1NC(=O)C1=CN(C)C(=O)C[C@H]1c1ccc(F)cc1
pIC50 [4]: 7.48 | Activity [5]: Non-toxic

Cc1cc2cnn(CCO)c2cc1NC(=O)C1=CNC(=O)C[C@H]1c1ccc(F)cc1
pIC50 [3]: 7.64 | pIC50 [4]: 7.33

COc1cc(NC(=O)N2C=CC(=O)C[C@H]2c2ccccc2)c(Br)cc1Cl
pIC50 [3]: 7.48

COc1cc(Br)c(CC(=O)N2C=CC(=O)CC2c2ccccc2)cc1OC (racemic)
pIC50 [3]: 7.04 | microsomal CLint at 1 µM [17]: 153 µL/min/mg | microsomal CLint at 1 µM [18]: 490 µL/min/mg

COc1cc(I)c(CC(=O)N2C=CC(=O)CC2c2ccccc2)cc1OC (racemic)
pIC50 [3]: 6.98 | microsomal CLint at 1 µM [17]: 168 µL/min/mg | microsomal CLint at 1 µM [18]: 548 µL/min/mg

CN1C=C(C(=O)Nc2cc(-c3ccn[nH]c3=O)ccc2F)[C@H](c2ccc(F)cc2)CC1=O
pIC50 [3]: 7.59 | pIC50 [4]: 7.57 | Activity [5]: Non-toxic

COc1cc(NC(=O)N2C=CC(=O)C[C@H]2c2ccc(F)cc2)c(Br)cc1Cl
pIC50 [3]: 7.43

Reference: ChEMBL document CHEMBL3739255, “Novel Series of Dihydropyridinone P2X7 Receptor Antagonists” (J Med Chem, 2015)
